Measurements as given in ChEMBL document CHEMBL4406852, “Combating fluconazole-resistant fungi with novel β-azole-phenylacetone derivatives” (Eur J Med Chem, 2019).
Converted amounts (≈) assume the structure as drawn.

Key:
[1] = test system: Candida albicans; assay: Antifungal activity against fluconazole-resistant Candida albicans 901 assessed as reduction in fungal growth incubated for 24 hrs by serial dilution method; type: functional; conditions: Candida albicans, 901, 24 h
Method in brief: (§1)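 Fluconazole-resistant C. albicans clinical isolates (17# and CaR from AIDS patients; 632, 901, 904 from clinic) tested by CLSI broth dilution MIC in RPMI 1640 buffered to pH 7.0 with MOPS. Compounds dissolved in DMSO, serially diluted to final 0.03–16 or 0.125–64 μg/mL; inoculum 1–5 × 10^3 CFU/mL; 35 °C, 24 h. MIC = lowest concentration inhibiting visible growth; fluconazole and itraconazole as controls.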

[2] = test system: Candida albicans; assay: Antifungal activity against fluconazole-resistant Candida albicans 904 assessed as reduction in fungal growth incubated for 24 hrs by serial dilution method; type: functional; conditions: Candida albicans, 904, 24 h; method in brief: as §1
[3] = test system: Nakaseomyces glabratus; assay: Antifungal activity against Candida glabrata assessed as reduction in fungal growth incubated for 24 hrs by serial dilution method; type: functional
Method in brief: (§2)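 MIC by CLSI broth microdilution in RPMI 1640 buffered to pH 7.0 with MOPS. Compounds dissolved in DMSO and serially diluted to final 0.03–16 or 0.125–64 µg/mL. Inoculum 1–5 × 10^3 CFU/mL. Incubation 35 °C, 24 h. Drug-free growth and fungus-free blank controls. MIC is the lowest concentration preventing visible growth.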

[4] = test system: Candida tropicalis; assay: Antifungal activity against Candida tropicalis GIM 2.183 assessed as reduction in fungal growth incubated for 24 hrs by serial dilution method; type: functional; conditions: GIM 2.183, 24 h; method in brief: as §2
[5] = molecular target: T1, Lanosterol 14-alpha demethylase (Candida albicans (strain SC5314 / ATCC MYA-2876) (Yeast), UniProt P10613); assay: Inhibition of Candida albicans CYP51 assessed as ergosterol level at 0.015 ug/ml incubated for 18 hrs by GC/MS analysis (reference value: 100%); set-up: scale not given: the % may be the effect or the level left
Method in brief: (§3)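 C. albicans SC5314 was grown in RPMI 1640 with 0.015 µg/mL compound, or fluconazole 0.25 µg/mL, about 18 h at 30 °C with shaking at 200 rpm. Cells were pelleted and washed with PBS, then saponified 60 min at 80 °C in ethanol/pyrogallol/60% KOH. Nonsaponifiable sterols were extracted three times with heptane and analysed by GC-MS.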

[6] = Cytotoxicity against human A549 cells assessed as cell survival at 0.4 uM/l incubated for 24 hrs by MTT assay relative to control; type: cell-based; conditions: read-out: Activity
Method in brief: (§4)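 A549 cells were seeded at 3000 per well in RPMI 1640 and held 16 h at 37 °C, 5% CO2. Medium was then replaced with medium holding DMSO-dissolved compound at final 0.08, 0.4, 2.0 or 10 µM/L and incubated 24 h. MTT was added for 4 h and absorbance read at 490 nm to give survival.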

[7] = Cytotoxicity against human A549 cells assessed as cell survival at 10 uM/l incubated for 24 hrs by MTT assay relative to control; type: cell-based; conditions: read-out: Activity; method in brief: as §4
[8] = test system: Candida albicans; assay: Antifungal activity against fluconazole-resistant Candida albicans 17 assessed as reduction in fungal growth incubated for 24 hrs by serial dilution method; type: functional; conditions: Candida albicans, 17, 24 h; method in brief: as §1
[9] = molecular target: T1, Lanosterol 14-alpha demethylase; assay: Inhibition of Candida albicans CYP51 assessed as increase in sterol level at 0.015 ug/ml incubated for 18 hrs by GC/MS analysis relative to control; set-up: scale not given: the % may be the effect or the level left; method in brief: as §3
[10] = test system: Candida parapsilosis; assay: Antifungal activity against Candida parapsilosis GIM 2.190 assessed as reduction in fungal growth incubated for 24 hrs by serial dilution method; type: functional; conditions: Lodderomyces parapsilosis, GIM 2.190, 24 h; method in brief: as §2
[11] = Cytotoxicity against human A549 cells assessed as cell survival at 0.08 uM/l incubated for 24 hrs by MTT assay relative to control; type: cell-based; conditions: read-out: Activity; method in brief: as §4
[12] = molecular target: T1, Lanosterol 14-alpha demethylase; assay: Inhibition of Candida albicans CYP51 assessed as increase in eburicol level at 0.015 ug/ml incubated for 18 hrs by GC/MS analysis relative to control; set-up: scale not given: the % may be the effect or the level left; method in brief: as §3
[13] = test system: Candida albicans; assay: Antifungal activity against fluconazole-resistant Candida albicans 632 assessed as reduction in fungal growth incubated for 24 hrs by serial dilution method; type: functional; conditions: Candida albicans, 632, 24 h; method in brief: as §1
[14] = test system: Candida albicans; assay: Antifungal activity against Candida albicans SC5314 assessed as reduction in fungal growth incubated for 24 hrs by serial dilution method; type: functional; conditions: SC5314, 24 h; method in brief: as §2
[15] = test system: Candida albicans; assay: Antifungal activity against fluconazole-resistant Candida albicans CaR assessed as reduction in fungal growth incubated for 24 hrs by serial dilution method; type: functional; method in brief: as §1
[16] = Cytotoxicity against human A549 cells assessed as cell survival at 2 uM/l incubated for 24 hrs by MTT assay relative to control; type: cell-based; conditions: read-out: Activity; method in brief: as §4
[17] = molecular target: T1, Lanosterol 14-alpha demethylase; assay: Inhibition of Candida albicans CYP51 assessed as increase in 14alpha-methyl ergosta-8,24(28)-dien-3beta,6alpha-diol level at 0.015 ug/ml incubated for 18 hrs by GC/MS analysis relative to control; set-up: scale not given: the % may be the effect or the level left; method in brief: as §3
[18] = molecular target: T1, Lanosterol 14-alpha demethylase; assay: Inhibition of Candida albicans CYP51 assessed as increase in lanosterol level at 0.015 ug/ml incubated for 18 hrs by GC/MS analysis relative to control; set-up: scale not given: the % may be the effect or the level left; method in brief: as §3
[19] = test system: Candida albicans; assay: Antifungal activity against Candida albicans GIM 2.194 assessed as reduction in fungal growth incubated for 24 hrs by serial dilution method; type: functional; conditions: GIM 2.194, 24 h; method in brief: as §2
[20] = molecular target: T1, Lanosterol 14-alpha demethylase; assay: Inhibition of Candida albicans CYP51 assessed as increase in eburicol level at 0.25 ug/ml incubated for 18 hrs by GC/MS analysis relative to control; set-up: scale not given: the % may be the effect or the level left
Method in brief: (§5)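 Candida albicans SC5314 grown in RPMI 1640 with agitation (200 rpm) for ~18 h at 30 °C, with 0.25 µg/mL fluconazole as a comparator alongside the test compound. Cells were pelleted (3000g, 10 min), PBS-washed thrice, and saponified 60 min at 80 °C in ethanol, ethanolic pyrogallol and 60% KOH. Nonsaponifiable sterols were extracted thrice with heptane and profiled by GC-MS.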

[21] = molecular target: T1, Lanosterol 14-alpha demethylase; assay: Inhibition of Candida albicans CYP51 assessed as ergosterol level at 0.25 ug/ml incubated for 18 hrs by GC/MS analysis (reference value: 100%); set-up: scale not given: the % may be the effect or the level left; method in brief: as §5
[22] = molecular target: T1, Lanosterol 14-alpha demethylase; assay: Inhibition of Candida albicans CYP51 assessed as increase in sterol level at 0.25 ug/ml incubated for 18 hrs by GC/MS analysis relative to control; set-up: scale not given: the % may be the effect or the level left; method in brief: as §5
[23] = molecular target: T1, Lanosterol 14-alpha demethylase; assay: Inhibition of Candida albicans CYP51 assessed as increase in lanosterol level at 0.25 ug/ml incubated for 18 hrs by GC/MS analysis relative to control; set-up: scale not given: the % may be the effect or the level left; method in brief: as §5
[24] = molecular target: T1, Lanosterol 14-alpha demethylase; assay: Inhibition of Candida albicans CYP51 assessed as increase in 14alpha-methyl ergosta-8,24(28)-dien-3beta,6alpha-diol level at 0.25 ug/ml incubated for 18 hrs by GC/MS analysis relative to control; set-up: scale not given: the % may be the effect or the level left; method in brief: as §5

T1 sequence (P10613 whole entry): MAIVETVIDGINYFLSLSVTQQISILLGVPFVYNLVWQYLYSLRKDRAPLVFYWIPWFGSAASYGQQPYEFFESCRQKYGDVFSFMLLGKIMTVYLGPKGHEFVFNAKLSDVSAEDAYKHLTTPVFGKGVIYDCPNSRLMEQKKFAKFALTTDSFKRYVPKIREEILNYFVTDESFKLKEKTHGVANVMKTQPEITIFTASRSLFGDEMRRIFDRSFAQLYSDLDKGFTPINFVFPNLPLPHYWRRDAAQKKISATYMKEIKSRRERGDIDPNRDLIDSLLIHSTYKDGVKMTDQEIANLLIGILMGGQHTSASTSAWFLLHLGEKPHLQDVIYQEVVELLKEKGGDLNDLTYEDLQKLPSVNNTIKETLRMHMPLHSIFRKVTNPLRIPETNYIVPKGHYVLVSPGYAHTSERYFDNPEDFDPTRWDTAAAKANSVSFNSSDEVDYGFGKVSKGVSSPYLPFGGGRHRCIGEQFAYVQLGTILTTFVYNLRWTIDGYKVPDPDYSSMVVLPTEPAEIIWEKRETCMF

| SMILES | MIC [1] [µg/mL] | MIC [2] [µg/mL] | MIC [3] [µg/mL] | MIC [4] [µg/mL] | viability at 24 h, 0.4 µM [6] [%] | viability at 24 h, 10 µM [7] [%] | MIC [8] [µg/mL] | MIC [10] [µg/mL] | viability at 24 h, 0.08 µM [11] [%] | MIC [13] [µg/mL] | MIC [14] [µg/mL] | MIC [15] [µg/mL] | viability at 24 h, 2 µM [16] [%] | MIC [19] [µg/mL] | other results |
| --- | --- | --- | --- | --- | --- | --- | --- | --- | --- | --- | --- | --- | --- | --- | --- |
| Cc1ccc(C(=O)C(Cn2ccnc2)NC(=O)c2ccc(-c3ccccc3)c(F)c2)cc1 (stereo not given) | 16 (≈ 37.4 µM) | 16 (≈ 37.4 µM) | 0.125 (≈ 0.292 µM) | 0.03 (≈ 0.0702 µM) | 100 | 92.5 | 2 (≈ 4.68 µM) | 0.125 (≈ 0.292 µM) | 100 | 16 (≈ 37.4 µM) | 0.03 (≈ 0.0702 µM) | 1 (≈ 2.34 µM) | 97 | 0.06 (≈ 0.14 µM) | Activity [5]: 41.99%; Activity [9]: 3.04 to 5.85%; Activity [12]: 9.56%; Activity [17]: 13.26%; Activity [18]: 23.17% |
| O=C(NC(Cn1ccnc1)C(=O)c1ccc(F)cc1)c1ccc(-c2ccccc2)cc1F (stereo not given) | > 64 | 8 (≈ 18.5 µM) | 0.125 (≈ 0.29 µM) | 0.125 (≈ 0.29 µM) | 100 | 86.8 | 2 (≈ 4.64 µM) | 0.125 (≈ 0.29 µM) | 100 | > 64 | 0.06 (≈ 0.139 µM) | 2 (≈ 4.64 µM) | 100 | 0.25 (≈ 0.579 µM) |  |
| O=C(NC(Cn1ccnc1)C(=O)c1cccc(Cl)c1)c1ccc(-c2ccccc2)cc1 (stereo not given) | 1 (≈ 2.33 µM) | 4 (≈ 9.3 µM) | 0.125 (≈ 0.291 µM) | 0.03 (≈ 0.0698 µM) | 97.4 | 96.3 | > 64 | 0.125 (≈ 0.291 µM) | 100 | 4 (≈ 9.3 µM) | 0.03 (≈ 0.0698 µM) | > 64 | 97.2 | 0.06 (≈ 0.14 µM) |  |
| O=C(NC(Cn1ccnc1)C(=O)c1ccccc1F)c1ccc(-c2ccccc2)cc1 (stereo not given) | 0.25 (≈ 0.605 µM) | < 0.125 | 2 (≈ 4.84 µM) | 1 (≈ 2.42 µM) | 100 | 100 | 8 (≈ 19.3 µM) | 0.125 (≈ 0.302 µM) | 100 | 0.5 (≈ 1.21 µM) | 0.125 (≈ 0.302 µM) | 1 (≈ 2.42 µM) | 100 | 0.125 (≈ 0.302 µM) |  |
| OC(Cn1cncn1)(Cn1cncn1)c1ccc(F)cc1F [FLUCONAZOLE] | > 64 | > 64 | 4 (≈ 13.1 µM) | 0.5 (≈ 1.63 µM) | 99.1 | 95.3 | > 64 | 2 (≈ 6.53 µM) | 100 | > 64 | 0.5 (≈ 1.63 µM) | > 64 | 95.7 | 2 (≈ 6.53 µM) | Activity [20]: 4.27%; Activity [21]: 63%; Activity [22]: 1.54 to 5.07%; Activity [23]: 16.74%; Activity [24]: 5.15% |
